Measurements collected from several papers.
Compare with care: the assays were run in different laboratories.
BRAF: Serine/threonine-protein kinase B-raf (BRAF, Homo sapiens, UniProt P15056)
BRAF V600E: Serine/threonine-protein kinase B-raf (BRAF, Homo sapiens, UniProt P15056, V600E)

| SMILES | target | assay | conditions | measurement | value |
| --- | --- | --- | --- | --- | --- |
| N#CCCc1ccc2c(c1)-c1[nH]c3ccc([N+](=O)[O-])cc3c1CC(=O)N2 | BRAF | cell-free assay | 0.5 µM | remaining signal | 99.3% |
| CC1CCCN1c1nccc(-c2cnn3ncccc23)n1 (stereo not shown) | BRAF | binding | 1 µM | remaining binding | 100% |
| Cc1ccc(C(CS(=O)(=O)c2ccccc2)=NNC(N)=S)cc1 | BRAF V600E | enzyme activity, inhibitor, ATP luminescence | 0.1 µM | inhibition | 46% |
| CC(C)(C)c1nc2c(s1)c1nc(N)ncc1c1ccc(NS(=O)(=O)c3c(F)cccc3F)c(F)c12 | BRAF V600E | enzyme activity, inhibitor, radiometric | 1 µM | remaining activity | 27% |
| O=C(NS(=O)(=O)c1ccc(NCC2CCOCC2)c([N+](=O)[O-])c1)c1ccc(N2CCN(Cc3ccc(C(F)(F)F)cc3-c3ccc(Cl)cc3)CC2)cc1Oc1cnc2[nH]ccc2c1 | BRAF V600E | cell-free assay, competition with immobilised ligand | 1 µM | remaining binding | 83% |
| Cc1ccc(N=Nc2sc(NN=C(CS(=O)(=O)c3ccccc3)c3ccc(C)cc3)nc2C)cc1 | BRAF V600E | enzyme activity, inhibitor, ATP luminescence | 0.1 µM | inhibition | 48% |
| C[C@H](c1cccc(C#N)c1)n1cc(Cl)cc(C(N)=O)c1=N | BRAF V600E | cell-free assay, competition with immobilised ligand | 1 µM | remaining binding | 100% |
| Cc1ccc(C(CS(=O)(=O)c2ccccc2)=NNC2=NC(=O)C(=NNc3ccc([N+](=O)[O-])cc3)S2)cc1 | BRAF V600E | enzyme activity, inhibitor, ATP luminescence | 0.1 µM | inhibition | 49% |
| C[C@@H]1CN(c2cc(-c3nn(C)c4ccc(OC5(C)CC5)cc34)ncn2)C[C@H](C)O1 | BRAF V600E | cell-free assay, competition with immobilised ligand | 1 µM | remaining binding | 91% |
| Cc1ccc(C(=O)NCc2ccsc2)cc1C#Cc1cn(C(C)C)c2ncnc(N)c12 | BRAF | enzyme activity, inhibitor | 1 µM | activity vs control | 47% |
| COc1cc(Nc2c(C#N)cnc3cc(OCCCN4CCN(C)CC4)c(OC)cc23)c(Cl)cc1Cl | BRAF | cell-free assay | 0.5 µM | remaining signal | 91.7% |
| NC(=S)NN=C(CS(=O)(=O)c1ccccc1)c1ccc(F)cc1 | BRAF V600E | enzyme activity, inhibitor, ATP luminescence | 0.1 µM | inhibition | 51% |
| O=C(Nc1cnn(-c2csc(C(=O)NC3COC3)c2)c1)Nc1ccccc1Cl | BRAF | enzyme activity, inhibitor | 5 µM | remaining activity | 93.3% |
| Cc1nc(N2CC[C@@H](O)C2)ncc1-c1cc(C(F)(F)F)cc2[nH]ncc12 | BRAF | cell-free assay, competition with immobilised ligand | 1 µM | remaining binding | 73% |
| Cc1cc(NC(=O)c2cccc3cc(-c4cccc5[nH]nc(N)c45)ccc23)ccc1F | BRAF V600E | enzyme activity, inhibitor | 0.1 µM | activity vs control | 100% |
| CC(=O)Nc1c(C(C)=O)c(=O)n(C)c2nc(-c3ccc(Cl)cc3Cl)c(-c3ccc(Cl)cc3)cc12 | BRAF | cell-free assay, competition with immobilised ligand | 1 µM | remaining binding | 100% |
| Cc1ccc(C(CS(=O)(=O)c2ccccc2)=NNc2nc(-c3ccc(OCCCCOc4ccc(-c5csc(NN=C(CS(=O)(=O)c6ccccc6)c6ccc(C)cc6)n5)cc4)cc3)cs2)cc1 | BRAF V600E | enzyme activity, inhibitor, ATP luminescence | 10 nM | inhibition | 32% |
| Nc1c(C(=O)NCc2ccc(C(=O)NCCCC3CCCCC3)cc2)cnn1-c1ccccc1 | BRAF | cell-free assay, competition with immobilised ligand | 0.1 µM | remaining binding | 90% |
| Cc1ccc(C(CS(=O)(=O)c2ccccc2)=NNC2=NC(=O)C(=NNc3ccc(Cl)cc3)S2)cc1 | BRAF V600E | enzyme activity, inhibitor, ATP luminescence | 1 µM | inhibition | 61% |
